CTSL1 counter – blocks F. hepatica cathepsin L1 in PFM18AAP counter-screen | actives 0.49% (n = 300,000) | recombinant F. hepatica cathepsin L1, Z-Leu-Arg-MCA fluorescence | inhibition, % at 5.96 µM;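 active means inhibition above the mean of all tested compounds plus 3 SD, set per screening campaign, cut at about 17% in these data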;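 further: 0% = plate median of test compound wells and 100% = 1 µM Z-Phe-Ala-diazomethylketone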
HDAC3 inh – blocks human histone deacetylase 3 | AID 2718 | recombinant HDAC3, fluorogenic peptide/trypsin coupled, fluorescence | actives 0.15% (n = 320,000) | inhibition, % at 8.3 µM | O15379; in the data active means inhibition above about 26%, passing the limit was not always enough
Target sequence (O15379 whole entry, looked up): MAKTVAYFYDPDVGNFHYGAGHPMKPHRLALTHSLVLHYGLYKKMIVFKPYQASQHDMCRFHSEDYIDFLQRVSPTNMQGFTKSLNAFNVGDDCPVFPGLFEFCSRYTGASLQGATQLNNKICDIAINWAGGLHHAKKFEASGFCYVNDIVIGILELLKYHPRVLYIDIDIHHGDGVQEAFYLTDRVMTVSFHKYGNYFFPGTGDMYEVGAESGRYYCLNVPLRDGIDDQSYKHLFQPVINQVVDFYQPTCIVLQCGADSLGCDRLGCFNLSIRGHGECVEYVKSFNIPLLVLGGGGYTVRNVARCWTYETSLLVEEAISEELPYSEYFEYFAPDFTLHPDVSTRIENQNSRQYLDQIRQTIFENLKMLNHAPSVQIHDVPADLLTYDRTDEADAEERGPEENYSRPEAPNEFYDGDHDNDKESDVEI
AHR activator – activates the human aryl hydrocarbon receptor; actives 2.5% (n = 320,000); P35869; AID 2796; activation, % at 5 µM; AHR-responsive luciferase reporter cells, luminescence; in the data active means activation above about 47%;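 further: 0% = vehicle wells and 100% = reference agonist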
FXN GAA850 act – activators of GAA850 frataxin (FXN) promoter | activation, % at 6 µM | HEK293 lucGAA850 FXN promoter luciferase reporter, 24 h; percent of 10 µM SAHA response | AID 540364 | actives 0.56% (n = 360,000);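 active means activation above the average of all compounds screened plus 3 SD, cutoff fixed separately per campaign, cut at about 7.5% in these data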;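 further: 0% = DMSO wells and 100% = 10 µM SAHA wells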
M18AAP inhibitor – PfM18AAP enzyme inhibition; recombinant PfM18AAP, H-Glu-NHMec fluorogenic cleavage; inhibition, % at 7.35 µM; actives 1.2% (n = 290,000); AID 1822;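 active means inhibition above the campaign mean inhibition over all tested compounds plus 3 SD, cut at about 28% in these data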;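 further: 0% = plate median of test compound wells and 100% = 2 mM ZnCl2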
SENP1 inh – inhibitors of human SENP1 SUMO protease catalytic domain | Q9P0U3 | recombinant SENP1 catalytic domain, CyPet-SUMO1-YPet FRET cleavage | inhibition, % at 10 µM | actives 0.21% (n = 360,000);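 active means inhibition at least 30% at 10 µM, raw YFP signal under a set limit, fluorescence ratio 0.5 to 1.5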;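 further: 0% = enzyme with DMSO and 100% = no enzyme wells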
Target sequence (Q9P0U3 419-644 limits assumed): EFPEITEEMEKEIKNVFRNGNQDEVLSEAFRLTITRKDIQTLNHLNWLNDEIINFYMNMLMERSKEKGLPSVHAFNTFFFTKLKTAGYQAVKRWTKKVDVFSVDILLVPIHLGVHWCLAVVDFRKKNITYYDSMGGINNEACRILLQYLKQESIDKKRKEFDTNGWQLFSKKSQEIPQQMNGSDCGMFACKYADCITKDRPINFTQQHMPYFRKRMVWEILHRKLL
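Compound: 10 µM single point, 0.5% DMSO; Test system: hSENP1 catalytic domain, recombinant; Timing: 50 min reaction at room temperature; Technique: FRET, CFP and YFP emission; Control set: no-enzyme wells low, DMSO-plus-enzyme wells high control.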
GAA30 FXN cntr – counter-screen for GAA850 frataxin promoter activators: GAA30 promoter activation; shares compounds with FXN GAA850 act; HEK293 lucGAA30 FXN promoter luciferase, 24 h; DMSO = 0%, 5 µM ipriflavone = 100%; activation, % at 6 µM; actives 66% (n = 1,900);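 active means mean activation above the mean of solvent-only control wells plus 3 SD, cut at about 22% in these data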;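 further: counterscreen of GAA850 promoter hits where activity marks nonselective or luminescence artifacts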
GAA850 confirm – GAA850 FXN promoter activation confirmation; actives 86% (n = 1,900); activation, % at 6 µM; HEK293 lucGAA850 FXN promoter luciferase reporter, 24 h; 100% = activation by SAHA; shares compounds with FXN GAA850 act;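 active means mean activation above a set limit taken from the primary screen, cut at about 8% in these data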;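 further: 0% = DMSO wells and 100% = 10 µM SAHA wells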
Active calls of the source: *. Hits are enriched below; roughly 4.2% of the tested compounds scored in any of these assays.

How did CCOC(=O)c1c(CN2CCN(CCO)CC2)n(C)c2cc(Br)c(OC)cc12 do in these assays?
CTSL1 counter: 0.7; HDAC3 inh: 4.0; AHR activator: 3.2; FXN GAA850 act: 8.2*; M18AAP inhibitor: -9.7; SENP1 inh: 1.2; GAA30 FXN cntr: 23.4*; GAA850 confirm: 17.7*

What do the screens show for `COc1ccc(-c2nn(-c3ccccc3)cc2/C=N/O)cc1OC`?
CTSL1 counter: 0.3; HDAC3 inh: 4.2; AHR activator: 38.2; FXN GAA850 act: 0.7; M18AAP inhibitor: 1.9; SENP1 inh: 2.0

How did COc1cccc(NC(=O)CN(C)C(=O)c2ccc(S(=O)(=O)Nc3ccccc3F)cc2)c1 do in these assays?
FXN GAA850 act: -0.4; SENP1 inh: 3.8

How did O=C(CCc1nnc(Cc2c[nH]c3ccccc23)o1)NCC1CC12CCCCC2 (centres undefined) do in these assays?
CTSL1 counter: 0.3; HDAC3 inh: 6.1; AHR activator: 4.3; FXN GAA850 act: 0.0; M18AAP inhibitor: -2.5; SENP1 inh: -0.3

Results for COc1ccccc1C(=O)Nc1nsc(-c2ccccc2)n1 ?
CTSL1 counter: 0.5; HDAC3 inh: 0.8; AHR activator: 5.8; FXN GAA850 act: 9.3*; M18AAP inhibitor: 3.2; SENP1 inh: 2.4; GAA30 FXN cntr: 104.1*; GAA850 confirm: 31.1*

Results for CN[C@H](C)C(=O)NC[C@H]1O[C@@H](n2cc(C)c(=O)[nH]c2=O)C[C@@H]1O ?
FXN GAA850 act: -3.0; SENP1 inh: 0.6

What do the screens show for `CCCOC(=O)c1c(N)sc(C(=O)OCC)c1C`?
CTSL1 counter: 0.6; HDAC3 inh: 7.8; AHR activator: -0.3; FXN GAA850 act: 14.3*; M18AAP inhibitor: -5.0; SENP1 inh: -1.3; GAA30 FXN cntr: 64.1*; GAA850 confirm: 24.8*

Results for CCc1ccccc1NC(=O)CN1C(=O)c2ccccc2S1(=O)=O ?
CTSL1 counter: -3.0; HDAC3 inh: -7.2; AHR activator: -0.8; FXN GAA850 act: -1.7; M18AAP inhibitor: 9.8; SENP1 inh: -0.4

What do the screens show for `CCCCC(=O)NC(=S)Nc1cccc(Cl)c1N1CCCCC1`?
CTSL1 counter: -3.5; HDAC3 inh: -1.5; AHR activator: -0.3; FXN GAA850 act: 10.2*; M18AAP inhibitor: -0.6; SENP1 inh: -0.8; GAA30 FXN cntr: 13.2; GAA850 confirm: 9.6*

What do the screens show for `Nc1nonc1N/N=C\c1ccccc1`?
CTSL1 counter: -1.5; HDAC3 inh: 5.1; AHR activator: -0.5; FXN GAA850 act: -1.5; M18AAP inhibitor: 7.6; SENP1 inh: 0.8

What do the screens show for `CCN(C[C@H]1N[C@@](CC)(C(=O)OC)[C@H]2C(=O)N(Cc3ccccc3)C(=O)[C@@H]12)S(=O)(=O)c1ccc(OC)cc1`?
HDAC3 inh: 5.2; AHR activator: -0.9; FXN GAA850 act: 10.5*; SENP1 inh: 1.7; GAA30 FXN cntr: 11.9; GAA850 confirm: 9.0*

Results for c1ccc2c(c1)nnn2-c1ncnc2sccc12 ?
CTSL1 counter: 0.9; HDAC3 inh: 0.7; AHR activator: 22.6; FXN GAA850 act: 10.2*; M18AAP inhibitor: -6.0; SENP1 inh: -2.1; GAA30 FXN cntr: 93.1*; GAA850 confirm: 30.6*

How did C=CCNc1nc(Cl)nc(Nc2ccc(OC)cc2)n1 do in these assays?
CTSL1 counter: -1.8; HDAC3 inh: 0.7; AHR activator: 18.4; FXN GAA850 act: 8.1*; M18AAP inhibitor: 2.4; SENP1 inh: 1.9; GAA30 FXN cntr: 63.9*; GAA850 confirm: 25.0*

What do the screens show for `O=C1C=C(c2cccc3c2oc2ccccc23)CCC1`?
CTSL1 counter: 3.5; HDAC3 inh: -4.5; AHR activator: -2.5; FXN GAA850 act: 6.5; SENP1 inh: 2.5

Results for O=C(CNCC1CCCCC1)Nc1ccc(OC(F)(F)F)cc1 ?
CTSL1 counter: -0.3; HDAC3 inh: 8.3; AHR activator: -0.4; FXN GAA850 act: 1.4; M18AAP inhibitor: 0.4; SENP1 inh: 2.5

Results for C=CCSc1nc(N)c(C#N)c(-c2ccccc2)c1C#N ?
CTSL1 counter: 2.7; HDAC3 inh: 1.9; AHR activator: 6.3; FXN GAA850 act: 10.7*; M18AAP inhibitor: 9.6; SENP1 inh: -14.6; GAA30 FXN cntr: 17.8; GAA850 confirm: 17.5*

How did Cc1cccc(Nc2n[nH]c(C)c2[N+](=O)[O-])c1 do in these assays?
CTSL1 counter: 1.6; AHR activator: 59.2*; FXN GAA850 act: 8.7*; M18AAP inhibitor: 5.5; SENP1 inh: 1.2; GAA30 FXN cntr: 92.2*; GAA850 confirm: 36.9*

How did O=C(Nc1ccccc1)c1cc(C2CCCCN2C(=O)c2cccs2)on1 (centres undefined) do in these assays?
FXN GAA850 act: 0.3; SENP1 inh: 1.0

Results for c1ccc2nc3c(ccc4ccccc43)cc2c1 ?
FXN GAA850 act: 7.7*; SENP1 inh: 3.3; GAA30 FXN cntr: 105.8*; GAA850 confirm: 36.7*

Results for O=[N+]([O-])c1ccc(Sc2cccc3cccnc23)c([N+](=O)[O-])c1 ?
CTSL1 counter: 0.8; HDAC3 inh: -0.9; AHR activator: 7.8; FXN GAA850 act: 21.9*; M18AAP inhibitor: 7.9; SENP1 inh: 1.6; GAA30 FXN cntr: -96.2; GAA850 confirm: -22.5

How did NC(=O)CCC(C(=O)O)N1C(=O)C2C3CCC(C3)C2C1=O (centres undefined) do in these assays?
FXN GAA850 act: -0.8; SENP1 inh: 1.0

What do the screens show for `c1ccc(-c2cc3nccc(-c4ccccn4)n3n2)cc1`?
CTSL1 counter: -2.0; HDAC3 inh: 2.5; AHR activator: 38.1; FXN GAA850 act: 8.0*; M18AAP inhibitor: -3.2; SENP1 inh: -33.3; GAA30 FXN cntr: 106.0*; GAA850 confirm: 28.7*

How did CCSc1ccccc1C(=O)N1CCC2(CC1)CC(=O)c1ccccc1O2 do in these assays?
CTSL1 counter: -0.4; HDAC3 inh: -0.2; AHR activator: -1.2; FXN GAA850 act: -1.2; SENP1 inh: 2.9

Results for Cc1ccc2nc(C(F)(F)F)c(C#N)c(N)c2c1 ?
CTSL1 counter: -2.2; HDAC3 inh: 0.3; AHR activator: 11.4; FXN GAA850 act: 40.1*; M18AAP inhibitor: -8.7; SENP1 inh: -2.0; GAA30 FXN cntr: 79.4*; GAA850 confirm: 77.4*

Compound activity: PubChem BioAssay, several laboratories
